Reference: ChEMBL document CHEMBL4184147, “Polyphenolic Phytochemicals in Cancer Prevention and Therapy: Bioavailability versus Bioefficacy” (J Med Chem, 2017)

Legend:
[1] = test system: Lipid bilayer; assay: Induction of DOPC/n-decane bilayer property changes assessed as concentration required to double gramicidin-induced quencher influx rate by […]
[2] = test system: COLO 201; assay: Cytotoxicity against human COLO201 cells assessed as cell viability at 6 uM after 48 hrs by MTT assay; assay type: functional; settings: COLO 201, 48 h, read-out: Activity
[3] = test system: HT-29; assay: Cytotoxicity against human HT-29 cells assessed as cell viability at 6 uM after 48 hrs by MTT assay; assay type: functional; settings: HT-29, 48 h, read-out: Activity
[4] = Cytotoxicity against human MML1 cells assessed as cell viability at 6 uM after 48 hrs by MTT assay; assay type: functional; settings: read-out: Activity
[5] = test system: NCI-H460; assay: Cytotoxicity against human NCI-H460 cells assessed as cell viability at 6 uM after 48 hrs by MTT assay; assay type: functional; settings: NCI-H460, 48 h, read-out: Activity
[6] = test system: A549; assay: Cytotoxicity against human A549 cells assessed as decrease in cell viability after 48 hrs by trypan blue exclusion and LDH release; settings: A549, 48 h
[7] = Cmax in mouse at 100 mg/kg, po by HPLC method; assay type: ADME, organism-based; design: dose 100 mg/kg, route oral; settings: in vivo
How it was run: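 For oral dosing, polyphenol was dissolved in a self-microemulsifying delivery system: 60% surfactant (emulsifier OP:Cremophor EL 1:1), 30% cosurfactant (PEG 400) and 10% oil (ethyl oleate). Total volume given was never above 100 μL. Plasma levels were quantified by previously described methods.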

[8] = test system: U-87 MG; assay: Cytotoxicity against human U87 cells assessed as cell viability at 6 uM after 48 hrs by MTT assay; assay type: functional, U-87MG ATCC; settings: read-out: Activity
[9] = test system: HT-29; assay: Cytotoxicity against human HT-29 cells assessed as decrease in cell viability after 48 hrs by trypan blue exclusion and LDH release; settings: HT-29, 48 h
[10] = test system: NCI-H460; assay: Cytotoxicity against human NCI-H460 cells assessed as decrease in cell viability after 48 hrs by MTT assay; assay type: functional, cell-based; settings: NCI-H460, 48 h
[11] = test system: BXPC-3; assay: Cytotoxicity against human BxPC3 cells assessed as decrease in cell viability after 48 hrs by MTT assay; assay type: functional, cell-based; settings: BXPC-3, 48 h
[12] = Cmax in mouse at 10 mg/kg, iv by LC-MS/MS method; assay type: ADME, organism-based; design: dose 10 mg/kg, route intravenous; settings: in vivo
How it was run: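 Mouse iv dosing used polyphenol dissolved in DMSO:ethanol (2:1), with total injected volume never above 30 μL. Plasma levels were measured by previously described methods.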

[13] = test system: T47D; assay: Cytotoxicity against human T47D cells assessed as decrease in cell viability after 48 hrs by trypan blue exclusion and LDH release
[14] = test system: U-87 MG; assay: Cytotoxicity against human U87 cells assessed as decrease in cell viability after 48 hrs by trypan blue exclusion and LDH release
[15] = Plasma concentration in mouse at 10 mg/kg, iv at 60 mins by LC-MS/MS method; assay type: ADME, organism-based
How it was run: (§1)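 For IV dosing, compound dissolved in DMSO:ethanol (2:1), total volume no more than 30 μL. For oral dosing, compound given in a self-microemulsifying delivery system (60% surfactant, emulsifier OP:Cremophor EL 1:1; 30% PEG 400; 10% ethyl oleate), total volume no more than 100 μL. Plasma levels measured by previously described methods.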

[16] = test system: LN-229; assay: Cytotoxicity against human LN229 cells assessed as cell viability at 6 uM after 48 hrs by MTT assay; assay type: functional; settings: LN-229, 48 h, read-out: Activity
[17] = test system: PANC-1; assay: Cytotoxicity against human PANC1 cells assessed as cell viability at 6 uM after 48 hrs by MTT assay; assay type: functional; settings: PANC-1, 48 h, read-out: Activity
[18] = test system: A549; assay: Cytotoxicity against human A549 cells assessed as cell viability at 6 uM after 48 hrs by MTT assay; assay type: functional; settings: A549, 48 h, read-out: Activity
[19] = Displacement of [3H]resveratrol from Sprague-Dawley rat brain plasma membranes after 1 hr by beta counting method; assay type: cell membranes
[20] = test system: COLO 201; assay: Cytotoxicity against human COLO201 cells assessed as decrease in cell viability after 48 hrs by trypan blue exclusion and LDH release; settings: COLO 201, 48 h
[21] = test system: T47D; assay: Cytotoxicity against human T47D cells assessed as cell viability at 6 uM after 48 hrs by MTT assay; assay type: functional; settings: read-out: Activity
[22] = Plasma concentration in mouse at 100 mg/kg, po at 60 mins by LC-MS/MS method; assay type: ADME, organism-based; how it was run: as §1
[23] = test system: SK-MEL-2; assay: Cytotoxicity against human SK-MEL-2 cells assessed as cell viability at 6 uM after 48 hrs by MTT assay; assay type: functional; settings: SK-MEL-2, 48 h, read-out: Activity
[24] = Tmax in mouse at 10 mg/kg, iv by LC-MS/MS method; assay type: ADME, organism-based; settings: in vivo; how it was run: as §1
[25] = test system: LN-229; assay: Cytotoxicity against human LN229 cells assessed as decrease in cell viability after 48 hrs by trypan blue exclusion and LDH release; settings: LN-229, 48 h
[26] = molecular target: Cannabinoid receptor 1 (Homo sapiens, UniProt P21554); assay: Displacement of […] from human recombinant CB1 receptor expressed in Chem1 cells after 90 mins by scintillation counting method; assay type: cell-based
[27] = Cytotoxicity against human MML1 cells assessed as decrease in cell viability after 48 hrs by MTT assay; assay type: functional, cell-based
[28] = test system: SK-MEL-2; assay: Cytotoxicity against human SK-MEL-2 cells assessed as decrease in cell viability after 48 hrs by MTT assay; assay type: functional, cell-based; settings: SK-MEL-2, 48 h
[29] = Tmax in mouse at 100 mg/kg, po by HPLC method; assay type: ADME, organism-based; settings: in vivo
How it was run: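 Given orally in a self-microemulsifying delivery system (60% surfactant, emulsifier OP:Cremophor EL 1:1; 30% PEG 400 cosurfactant; 10% ethyl oleate oil), total volume no more than 100 μL. Plasma levels measured by previously described methods.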

[30] = test system: PANC-1; assay: Cytotoxicity against human PANC1 cells assessed as decrease in cell viability after 48 hrs by MTT assay; assay type: functional, cell-based; settings: PANC-1, 48 h
[31] = test system: MDA-MB-231; assay: Cytotoxicity against human MDA-MB-231 cells assessed as decrease in cell viability after 48 hrs by trypan blue exclusion and LDH release; settings: MDA-MB-231, 48 h
[32] = test system: MDA-MB-231; assay: Cytotoxicity against human MDA-MB-231 cells assessed as cell viability at 6 uM after 48 hrs by MTT assay; assay type: functional; settings: MDA-MB-231, 48 h, read-out: Activity
[33] = test system: BXPC-3; assay: Cytotoxicity against human BxPC3 cells assessed as cell viability at 6 uM after 48 hrs by MTT assay; assay type: functional; settings: BXPC-3, 48 h, read-out: Activity

Sequence of Cannabinoid receptor 1 (P21554 whole entry): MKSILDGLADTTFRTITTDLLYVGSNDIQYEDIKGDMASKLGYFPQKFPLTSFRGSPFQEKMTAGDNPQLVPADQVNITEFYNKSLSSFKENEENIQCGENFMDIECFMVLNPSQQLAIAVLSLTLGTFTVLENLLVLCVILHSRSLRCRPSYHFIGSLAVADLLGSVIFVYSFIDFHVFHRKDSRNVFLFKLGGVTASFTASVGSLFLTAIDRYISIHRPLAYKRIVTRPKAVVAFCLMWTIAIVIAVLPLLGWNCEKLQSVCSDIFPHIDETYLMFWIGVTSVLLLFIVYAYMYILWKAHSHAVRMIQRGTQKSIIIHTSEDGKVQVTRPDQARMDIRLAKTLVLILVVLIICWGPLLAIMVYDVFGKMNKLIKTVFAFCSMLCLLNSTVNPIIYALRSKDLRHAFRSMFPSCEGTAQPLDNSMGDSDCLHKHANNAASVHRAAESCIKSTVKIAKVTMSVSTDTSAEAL

Which Activity [1] does the source give for `COc1cc(CNC(=O)CCCC/C=C/C(C)C)ccc1O` here?
The Activity was 18 µM.

Which results are given for `O=C(O[C@@H]1Cc2c(O)cc(O)cc2O[C@@H]1c1cc(O)c(O)c(O)c1)c1cc(O)c(O)c(O)c1` [EPIGALOCATECHIN GALLATE]?
viability at 6 µM [2]: 100%; viability at 6 µM [3]: 96%; viability at 6 µM [4]: 102%; viability at 6 µM [5]: 105%; IC50 [6]: 29 µM; Cmax [7]: 5 µM; viability at 6 µM [8]: 98%; IC50 [9]: 60 µM; IC50 [10]: 18 µM; IC50 [11]: 33 µM; Cmax [12]: 12 µM; IC50 [13]: 57 µM; IC50 [14]: 18 µM; concentration at 1 h [15]: < 1 µM; viability at 6 µM [16]: 106%; viability at 6 µM [17]: 95%; Activity [1]: 11.2 µM; viability at 6 µM [18]: 103%; Ki [19]: 0.025 to 0.045 µM; IC50 [20]: 38 µM; viability at 6 µM [21]: 100%; concentration at 1 h [22]: < 1 µM; viability at 6 µM [23]: 99%; Tmax [24]: 5 min; IC50 [25]: 15 µM; Ki [26]: 33.6 µM; IC50 [27]: 25 µM; IC50 [28]: 31 µM; Tmax [29]: 30 min; IC50 [30]: 62 µM; IC50 [31]: 83 µM; viability at 6 µM [32]: 102%; viability at 6 µM [33]: 97%
